Compounds with a hit are over-represented: about 3.8% of the library has one in this group of screens.
FN deposition inh: fibronectin deposition inhibition; inhibition, % at 12.6 µM; AH1F fibroblasts, Alexa488-fibronectin deposition fluorescence, overnight; 350,000 compounds, 0.086% hits;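 active means mean inhibition across replicates of 30% or more, regardless of how many single replicates reach that level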;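 further: positive control wells lacked labelled fibronectin entirely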
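Material – AH1F fibroblast monolayer, labelled fibronectin deposition · Reagent – labelled fibronectin 24 nM · Timing – 1 h adhesion, overnight exposure · Measured by – fluorescence at 485 nm excitation, 525 nm emission · Read-out – inhibition of fibronectin deposition signal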
SIRT5 block: inhibitors of human sirtuin-5 desuccinylase | Q9NXA8 | inhibition, % at 15 µM | 330,000 compounds, 1.1% hits | Purified SirT5, succinyl-peptide AMC, trypsin-coupled fluorescence; in the data active means inhibition above about 15%
Target sequence (Q9NXA8 whole entry, looked up): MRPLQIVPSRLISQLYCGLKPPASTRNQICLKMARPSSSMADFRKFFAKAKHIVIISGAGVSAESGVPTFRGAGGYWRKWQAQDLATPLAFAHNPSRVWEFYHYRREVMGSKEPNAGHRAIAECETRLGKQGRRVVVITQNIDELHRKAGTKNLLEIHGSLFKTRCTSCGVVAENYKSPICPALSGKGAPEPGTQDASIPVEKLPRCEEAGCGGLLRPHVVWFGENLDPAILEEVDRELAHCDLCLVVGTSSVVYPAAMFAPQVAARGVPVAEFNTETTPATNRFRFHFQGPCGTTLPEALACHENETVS
ARNT-TACC3 inh: ARNT/TACC3 interaction disruption; Q9Y6A5; AlphaScreen His-ARNT PAS-B/GST-TACC3 binding, luminescence; TACC3 fragment carries E629A point mutation; inhibition, % at 9.99 µM; 390,000 compounds, 0.66% hits;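 active means mean inhibition of replicates at least 50% and at least half of replicates each reaching 50%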;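 further: 0% = complete ARNT plus TACC3 wells and 100% = ARNT alone without TACC3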
DENV2 CPE: DENV2-induced cell death inhibition. DENV2-infected cells, cytopathic effect rescue, plate reader. CPE inhibition, % at 9.99 µM. 350,000 compounds, 1.7% hits. AID 651640; in the data active means CPE inhibition above about 20%, passing the limit was not always enough; tested in BHK-21 cells;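 further: 0% = median of neutral control wells and 100% = median of positive control wells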
XiGFP reactiv: reactivates the inactive X chromosome in mouse fibroblasts; 360,000 compounds, 0.055% hits; XiGFP mouse fibroblasts, % GFP-positive cells imaging, 3 d; cells co-treated with 5-aza-dC sensitizer; scaled so ellipticine positive control = 100%; activation, % at 7.58 µM;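 active means mean normalized replicate activation at least 10% and every replicate at or above 10%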;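 further: 0% = median of on-plate neutral control wells and 100% = ellipticine 6 µM median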
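Material: XiGFP fibroblasts, SV40-immortalized. Buffer or medium: DMEM plus 5-aza-dC sensitizer. Compound: single concentration per compound, delivered by pin transfer. Times: 3 days compound exposure. Controls: ellipticine 6 µM.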
FGF22 binding: binders of recombinant human FGF22 by thermal shift; AID 651658; activity (Tm shift, normalised), % at 9.99 µM; SYPRO orange fluorescence; percent of sucrose octasulfate shift, DMSO zero; 340,000 compounds, 1.5% hits; Q9HCT0;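 active means mean Tm shift, scaled 0 neutral to 100 positive control, at about 1.3% or above, every replicate too, limit read from the data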
Target sequence (Q9HCT0 whole entry, looked up): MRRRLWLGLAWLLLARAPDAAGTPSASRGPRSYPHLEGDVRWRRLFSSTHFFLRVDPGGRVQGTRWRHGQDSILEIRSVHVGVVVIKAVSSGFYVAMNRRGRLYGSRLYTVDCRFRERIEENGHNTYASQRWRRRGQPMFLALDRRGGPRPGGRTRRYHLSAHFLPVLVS
ARNT Alpha ctr: AlphaScreen artifact in ARNT/TACC3 counter-screen | His-ARNT PASB-GST AlphaScreen artifact counter-screen, luminescence | 1,200 compounds, 50% hits | AC50, µM (top dose mostly 68 µM), without a hit: at the top dose activity change, negative = signal decrease | AID 651705 | shares compounds with ARNT-TACC3 inh;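 active means every separate test run was called active for a drop in luminescence, with AC50 within twice the top valid dose, actives reach about 71 µM in these data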
Starred values were filed as active, the others as inactive; [ ] = another dose, or the depositor's remark.

What do the screens show for `COc1ccc(C[C@H]2CCn3cc(nn3)COC[C@@H](Cc3ccccc3)NC2=O)cc1`?
FN deposition inh: -5.7; XiGFP reactiv: 0.3

How did O=C(O)c1c[nH]c2c([N+](=O)[O-])cccc2c1=O do in these assays?
FN deposition inh: 9.7; SIRT5 block: 4.5; ARNT-TACC3 inh: 48.7*; DENV2 CPE: -5.3; XiGFP reactiv: 0.1; ARNT Alpha ctr: -5.3%

Results for CCOC(=O)C1CCN(C(=O)CN(C)S(=O)(=O)c2cc(C)ccc2OC)CC1 ?
ARNT-TACC3 inh: -32.8

What do the screens show for `Cc1ccc(C(=O)Nc2nc(-c3ccccn3)cs2)s1`?
FN deposition inh: 8.7; SIRT5 block: 2.3; ARNT-TACC3 inh: 54.4*; DENV2 CPE: 10.0; XiGFP reactiv: 0.4; FGF22 binding: 0.6; ARNT Alpha ctr: 37.6µM*

Results for CCOC(=O)CCc1c(C)nc(-n2[nH]c(C)c(CCO)c2=O)[nH]c1=O ?
FN deposition inh: -3.4; SIRT5 block: -1.9; ARNT-TACC3 inh: -2.5; DENV2 CPE: 0.2; XiGFP reactiv: 0.0; FGF22 binding: 0.2

How did COc1ccccc1NC(=O)CSc1ccc(-c2ccccn2)nn1 do in these assays?
FN deposition inh: -2.3; SIRT5 block: -0.8; ARNT-TACC3 inh: 55.0*; DENV2 CPE: 0.3; XiGFP reactiv: 0.1; FGF22 binding: -0.1; ARNT Alpha ctr: 14.2µM*

How did C[C@H](CO)N1C[C@H](C)[C@H](CN(C)C(=O)c2ccccc2)OCCCC[C@H](C)Oc2ccc(NC(=O)C3CCCCC3)cc2C1=O do in these assays?
SIRT5 block: -0.1; ARNT-TACC3 inh: -14.1; DENV2 CPE: 16.1; XiGFP reactiv: -1.1; FGF22 binding: 0.0

Results for Cc1ccc(CNC(=O)c2cc(-c3ccccc3)on2)cc1 ?
ARNT Alpha ctr: 2.1%[38 µM]

What do the screens show for `O=C(N/N=C/c1ccccc1C(=O)O)C(=O)N1CCCCC1`?
FN deposition inh: -6.0; SIRT5 block: -0.3; ARNT-TACC3 inh: 2.4; DENV2 CPE: 2.4; XiGFP reactiv: 0.1; FGF22 binding: 0.0

What do the screens show for `Cc1ccn2c(Nc3ccccc3C)c(-c3ccccn3)nc2c1`?
FN deposition inh: 0.2; SIRT5 block: -1.6; ARNT-TACC3 inh: 70.2*; DENV2 CPE: -14.2; XiGFP reactiv: -0.2; FGF22 binding: 0.1; ARNT Alpha ctr: 21.5µM*

Results for O=C(O)c1cc2c(o1)CCC/C2=N\O ?
SIRT5 block: -2.5; ARNT-TACC3 inh: -10.5; DENV2 CPE: 4.3; FGF22 binding: 0.1

What do the screens show for `c1ccc(-c2nnc(-c3ccccn3)nc2N2CCC(c3ccccc3)C2)cc1` (configuration not stated)?
ARNT Alpha ctr: 4.76µM*

Results for COc1cc(OC)cc(-c2c(C#Cc3ccsc3)c3cc(-c4ccc(OC)c(F)c4)ccc3n2C)c1 ?
FN deposition inh: 1.1; ARNT-TACC3 inh: -5.4; DENV2 CPE: 5.0; XiGFP reactiv: 0.0; FGF22 binding: 0.2

How did COc1cc(-c2nnc(NC(=O)c3ccco3)o2)cc(OC)c1OC do in these assays?
FN deposition inh: -1.4; SIRT5 block: 5.3; ARNT-TACC3 inh: 43.0*; DENV2 CPE: 11.2; XiGFP reactiv: -0.1; FGF22 binding: -0.3; ARNT Alpha ctr: -13.4%

Results for CC1CCCC(C)N1C(=O)COC(=O)c1ccc([N+](=O)[O-])o1 (configuration not stated) ?
FN deposition inh: 6.9; SIRT5 block: -1.3; ARNT-TACC3 inh: 30.2*; DENV2 CPE: -3.4; XiGFP reactiv: 0.2; FGF22 binding: -0.1; ARNT Alpha ctr: -17.2%

How did O=C(NN=Cc1ccc2c(c1)OCO2)NN=Cc1ccc2c(c1)OCO2 do in these assays?
FN deposition inh: 9.8; SIRT5 block: 0.8; ARNT-TACC3 inh: -7.5; DENV2 CPE: 2.9; XiGFP reactiv: 0.0; FGF22 binding: 0.0

Results for Cc1cc(C)c(C(N)=O)c(Nc2cccc3ccccc23)n1 ?
ARNT-TACC3 inh: 68.1*; ARNT Alpha ctr: -8.9%

How did C[C@H](CO)N1C[C@H](C)[C@H](CN(C)Cc2ccc3c(c2)OCO3)Oc2ccc(NC(=O)c3ccncc3)cc2CC1=O do in these assays?
FN deposition inh: 7.7; SIRT5 block: -3.5; ARNT-TACC3 inh: -7.2; DENV2 CPE: 11.4; XiGFP reactiv: -0.2; FGF22 binding: -0.3

How did C[C@@H]1CN([C@H](C)CO)C(=O)CCCn2cc(nn2)CO[C@@H]1CN(C)S(=O)(=O)c1ccc(F)cc1 do in these assays?
FN deposition inh: 2.6; SIRT5 block: -0.3; ARNT-TACC3 inh: -0.2; DENV2 CPE: -5.1; XiGFP reactiv: 0.2; FGF22 binding: 0.0

How did Cc1cccc(C(=O)Nc2nnc(-c3ccco3)o2)c1 do in these assays?
FN deposition inh: 1.9; SIRT5 block: -0.9; ARNT-TACC3 inh: 56.2*; DENV2 CPE: -11.2; XiGFP reactiv: 0.0; FGF22 binding: 0.0; ARNT Alpha ctr: -35.5%

How did Cc1cc(C)n(S(=O)(=O)c2ccc(Cl)cc2)n1 do in these assays?
FN deposition inh: -5.4; SIRT5 block: -2.0; ARNT-TACC3 inh: active; DENV2 CPE: 7.3; XiGFP reactiv: 0.1; FGF22 binding: 0.0; ARNT Alpha ctr: 2.2%

Results for C[C@@H]1CN([C@H](C)CO)C(=O)c2ccccc2-c2ccccc2CO[C@@H]1CN(C)C(=O)Oc1ccccc1 ?
FN deposition inh: 3.2; XiGFP reactiv: -0.1

Results for Cc1ccc(C)c(S(=O)(=O)N2CCCOC2CNC(=O)C(=O)NCCCn2ccnc2)c1 (configuration not stated) ?
FN deposition inh: 3.3; ARNT-TACC3 inh: 55.9*; XiGFP reactiv: 0.3; ARNT Alpha ctr: -6.6%

How did C[C@@H](NC(=O)C[C@@H]1C[C@H]2c3cc(NC(=O)CN(C)C)ccc3O[C@H]2[C@@H](CO)O1)c1ccccc1 do in these assays?
FN deposition inh: -1.6; SIRT5 block: 0.4; ARNT-TACC3 inh: -1.7; DENV2 CPE: 0.8; XiGFP reactiv: 0.0; FGF22 binding: -0.1
